Measured values from ChEMBL document CHEMBL1151472, “In vitro interactions between tacrolimus and azoles against Candida albicans determined by different methods” (2008).
≈ marks a conversion by molar mass, not a printed value.

Experiments:
Assay type in all cases: functional
[1] = test system: Candida albicans; assay: Antimicrobial activity against azole-resistant Candida albicans isolate CA10 assessed as growth at 0.25 ug/ml cotreated with 0.063 ug/ml calcineurin signaling inhibitor Tacrolimus after 48 hrs by microdilution checkboard technique relative to control; set-up: scale not given: the % may be the effect or the level left
How it was run: (§1)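 Checkerboard microdilution in RPMI 1640 (pH 7.0, 2% dextrose, 0.165 M MOPS). Azole dilutions run along columns and FK506 along rows, at 4× final concentration. Final inoculum 2.5 × 10^3 CFU/ml from Sabouraud-subcultured cells. Incubated 35°C for 48 h; OD read at 492 nm. Background from microorganism-free plates subtracted. Growth % = well OD / drug-free well OD. Triplicate on different days, values averaged.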

[2] = test system: Candida albicans; assay: Antimicrobial activity against azole-resistant Candida albicans isolate CA10 assessed as growth at 1 ug/ml cotreated with 0.004 ug/ml calcineurin signaling inhibitor Tacrolimus after 48 hrs by microdilution checkboard technique relative to control; set-up: scale not given: the % may be the effect or the level left
How it was run: (§2)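 Checkerboard microdilution in MOPS-buffered RPMI 1640 (pH 7.0, 2% dextrose). Final ranges: azole 0.125–128 μg/ml (FLC) or 0.008–8 μg/ml (ITR, VRC), tacrolimus 0.002–0.125 μg/ml; solvent 1% in single-drug wells. Inoculum 2.5 × 10^3 CFU/ml, 35°C, 48 h. Growth % = background-subtracted OD492 of each well / drug-free well. Triplicate on different days.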

[3] = test system: Candida albicans; assay: Antimicrobial activity against azole-resistant Candida albicans isolate CA135 cotreated with calcineurin signaling inhibitor Tacrolimus after 48 hrs by microdilution checkerboard technique; conditions: isolate CA135, 48 h
How it was run: (§3)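 Checkerboard microdilution in MOPS-buffered RPMI 1640 (pH 7.0, 2% dextrose) with 2.5 × 10^3 CFU/ml for 48 h at 35°C. Final FK506 was 0.002–0.125 μg/ml. Azole finals were FLC 0.125–128 μg/ml, and ITR and VRC 0.008–8 μg/ml. MIC80 is an 80% OD492 decrease vs drug-free control. Interaction was scored by FICI (synergy ≤0.5, antagonism >4) and by ΔE from triplicates.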

[4] = test system: Candida albicans; assay: Antimicrobial activity against azole-resistant Candida albicans isolate CA10 assessed as growth at 0.125 ug/ml co-treated with 0.031 ug/ml calcineurin signaling inhibitor tacrolimus after 48 hrs by microdilution checkboard technique relative to control; set-up: scale not given: the % may be the effect or the level left; how it was run: as §1
[5] = test system: Candida albicans; assay: Antimicrobial activity against azole-resistant Candida albicans isolate CA16 after 48 hrs by broth microdilution method; conditions: isolate CA16, 48 h
How it was run: (§4)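 CLSI M27-A2 broth microdilution was run in RPMI 1640 (pH 7.0, 2% dextrose, 0.165 M MOPS). Inoculum was 2.5 × 10^3 CFU/ml, incubated 35°C for 48 h without shaking. Plates were read visually (0–5 scale) and at OD 492 nm. MIC80 = lowest concentration giving an 80% absorbance decrease vs drug-free control. Triplicate.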

[6] = test system: Candida albicans; assay: Antimicrobial activity against azole-resistant Candida albicans isolate CA10 assessed as growth at 0.25 ug/ml after 48 hrs by microdilution checkerboard technique relative to control; how it was run: as §1
[7] = test system: Candida albicans; assay: Antimicrobial activity against azole-resistant Candida albicans isolate CA10 assessed as growth at 0.002 ug/ml after 48 hrs by microdilution checkerboard technique relative to control; how it was run: as §2
[8] = test system: Candida albicans; assay: Antimicrobial activity against azole-resistant Candida albicans isolate CA10 assessed as growth at 0.125 ug/ml cotreated with 0.002 ug/ml calcineurin signaling inhibitor Tacrolimus after 48 hrs by microdilution checkboard technique relative to control; set-up: scale not given: the % may be the effect or the level left; how it was run: as §2
[9] = test system: Candida albicans; assay: Antimicrobial activity against azole-resistant Candida albicans isolate CA10 assessed as growth at 0.5 ug/ml co-treated with 0.125 ug/ml calcineurin signaling inhibitor tacrolimus after 48 hrs by microdilution checkboard technique relative to control; set-up: scale not given: the % may be the effect or the level left; how it was run: as §2
[10] = test system: Candida albicans; assay: Antimicrobial activity against azole-resistant Candida albicans isolate CA16 cotreated with calcineurin signaling inhibitor Tacrolimus after 48 hrs by microdilution checkerboard technique; conditions: isolate CA16, 48 h; how it was run: as §3
[11] = test system: Candida albicans; assay: Antimicrobial activity against azole-resistant Candida albicans isolate CA10 assessed as growth at 4 ug/ml cotreated with 0.008 ug/ml calcineurin signaling inhibitor tacrolimus after 48 hrs by microdilution checkerboard technique relative to control; set-up: scale not given: the % may be the effect or the level left
How it was run: (§5)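 CA10 in RPMI 1640 with 2% dextrose and 0.165 M MOPS, pH 7.0. Checkerboard used twofold dilutions, with azole alone in row H and the drug-free growth control in well H1. Final inoculum was 2.5 × 10^3 CFU/ml, incubated 35°C for 48 h, with OD read at 492 nm. Growth % = background-subtracted well OD / drug-free well OD. Run in triplicate on different days.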

[12] = test system: Candida albicans; assay: Antimicrobial activity against azole-resistant Candida albicans isolate CA10 assessed as growth at 0.25 ug/ml cotreated with 0.016 ug/ml calcineurin signaling inhibitor Tacrolimus after 48 hrs by microdilution checkboard technique relative to control; set-up: scale not given: the % may be the effect or the level left; how it was run: as §1
[13] = test system: Candida albicans; assay: Antimicrobial activity against azole-resistant Candida albicans isolate CA10 assessed as growth at 0.5 ug/ml co-treated with 0.031 ug/ml calcineurin signaling inhibitor tacrolimus after 48 hrs by microdilution checkboard technique relative to control; set-up: scale not given: the % may be the effect or the level left; how it was run: as §1
[14] = test system: Candida albicans; assay: Antimicrobial activity against azole-resistant Candida albicans isolate CA10 assessed as growth at 0.063 ug/ml after 48 hrs by microdilution checkerboard technique relative to control; how it was run: as §2
[15] = test system: Candida albicans; assay: Antimicrobial activity against azole-resistant Candida albicans isolate CA10 assessed as growth at 128 ug/ml cotreated with 0.002 ug/ml calcineurin signaling inhibitor Tacrolimus after 48 hrs by microdilution checkboard technique relative to control; set-up: scale not given: the % may be the effect or the level left; how it was run: as §2
[16] = test system: Candida albicans; assay: Antimicrobial activity against azole-resistant Candida albicans isolate CA10 assessed as growth at 2 ug/ml cotreated with 0.008 ug/ml calcineurin signaling inhibitor Tacrolimus after 48 hrs by microdilution checkboard technique relative to control; set-up: scale not given: the % may be the effect or the level left; how it was run: as §2
[17] = test system: Candida albicans; assay: Antimicrobial activity against azole-resistant Candida albicans isolate CA10 assessed as growth at 4 ug/ml cotreated with 0.002 ug/ml calcineurin signaling inhibitor tacrolimus after 48 hrs by microdilution checkerboard technique relative to control; set-up: scale not given: the % may be the effect or the level left; how it was run: as §5
[18] = test system: Candida albicans; assay: Antimicrobial activity against azole-susceptible Candida albicans isolate CA5 after 48 hrs by broth microdilution method; conditions: isolate CA5, 48 h; how it was run: as §4
[19] = test system: Candida albicans; assay: Antimicrobial activity against azole-resistant Candida albicans isolate CA10 assessed as growth at 1 ug/ml cotreated with 0.031 ug/ml calcineurin signaling inhibitor tacrolimus after 48 hrs by microdilution checkerboard technique relative to control; set-up: scale not given: the % may be the effect or the level left; how it was run: as §1
[20] = test system: Candida albicans; assay: Antimicrobial activity against azole-resistant Candida albicans isolate CA10 assessed as growth at 0.125 ug/ml cotreated with 0.125 ug/ml calcineurin signaling inhibitor Tacrolimus after 48 hrs by microdilution checkboard technique relative to control; set-up: scale not given: the % may be the effect or the level left; how it was run: as §2
[21] = test system: Candida albicans; assay: Antimicrobial activity against azole-resistant Candida albicans isolate CA10 assessed as growth at 8 ug/ml cotreated with 0.031 ug/ml calcineurin signaling inhibitor tacrolimus after 48 hrs by microdilution checkerboard technique relative to control; set-up: scale not given: the % may be the effect or the level left; how it was run: as §1
[22] = test system: Candida albicans; assay: Antimicrobial activity against azole-resistant Candida albicans isolate CA10 assessed as growth at 0.25 ug/ml cotreated with 0.002 ug/ml calcineurin signaling inhibitor Tacrolimus after 48 hrs by microdilution checkboard technique relative to control; set-up: scale not given: the % may be the effect or the level left; how it was run: as §1
[23] = test system: Candida albicans; assay: Antimicrobial activity against azole-resistant Candida albicans isolate CA10 assessed as growth at 0.5 ug/ml cotreated with 0.008 ug/ml calcineurin signaling inhibitor tacrolimus after 48 hrs by microdilution checkerboard technique relative to control; set-up: scale not given: the % may be the effect or the level left; how it was run: as §2

OC(Cn1cncn1)(Cn1cncn1)c1ccc(F)cc1F [FLUCONAZOLE]
Activity [1]: 11%
Activity [2]: 29%
MIC [3]: 0.25 µg/mL
Activity [4]: 36%
MIC [5]: 64 µg/mL (≈ 209 µM)
Activity [6]: 63%
Activity [7]: 97%
Activity [8]: 76%
Activity [9]: 6%
MIC [10]: 0.5 µg/mL
Activity [11]: 30%
Activity [12]: 23%
Activity [13]: 19%
Activity [14]: 93%
Activity [15]: 44%
Activity [16]: 22%
Activity [17]: 44%
MIC [18]: 0.25 µg/mL (≈ 0.816 µM)
Activity [19]: 17%
Activity [20]: 25%
Activity [21]: 18%
Activity [22]: 61%
Activity [23]: 34%
